SMILES strings stand for the structures. The source made the active and inactive calls. The calls are words filed in the database; no cut-off is given here.

This note sets out measurements from ChEMBL document CHEMBL4480417, “Methylsulfonylated Polyketides Produced by Neosartorya udagawae HDN13-313 via Exogenous Addition of Small Molecules” (J Nat Prod, 2019).

The subject of one data set is K562. The data set is described as follows: Cytotoxicity against human K562 cells at 30 uM after 72 hrs by MTT assay. Conditions: k562, 72 h. The data set is classed as cell-based. For orientation: Formazan colour is commonly taken as a measure of viable cells.
Another data set concerns HCT-116. The data set is described as follows: Cytotoxicity against human HCT116 cells at 30 uM after 72 hrs by MTT assay. Particulars: hct-116, 72 h. Type of data set: cell-based.
For the next data set, the system named is HeLa. The data set is described as follows: Cytotoxicity against human HeLa cells at 30 uM after 72 hrs by MTT assay. The data set is classed as cell-based.
Another data set concerns HL-60. The data set is described as follows: Cytotoxicity against human HL60 cells at 30 uM after 72 hrs by MTT assay. The data set is classed as cell-based. Particulars: hl-60, 72 h.
A further data set relates to HepG2. The data set is described as follows: Lipid lowering activity in human HepG2 cells assessed as reduction in oleic acid-induced lipid accumulation at 10 uM after 24 hrs by oil red O staining based spectrophotometric method. The data set is classed as functional, cell-based. A digest of the protocol: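 HepG2 cells in log phase seeded at 1.2 × 10^4 cells/well, grown 12 h to 70–80% confluence, then serum-starved 12 h in serum-free DMEM. Oleic acid added (final 80 μM) with test agent or simvastatin (final 10 μM), 24 h. Blank: DMEM only; OA alone as negative control. Cells fixed in 4% paraformaldehyde, rinsed with 60% 2-propanol, stained with 0.3% Oil Red O for 1 h, dye dissolved in DMSO, OD 358 nm; ≥3 experiments, mean ± SEM.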

Regarding `COc1c(O)ccc2c(=O)oc3cc(CO)cc(O)c3c(=O)c12`, the Activity result in the data set with K562, in the data set with HCT-116, in the data set on HeLa and with HL-60 was “Non-Toxic” each time.

Take `COc1cc(S(C)(=O)=O)cc2c(=O)oc3cc(CO)cc(O)c3c(=O)c12`: the Activity entry in the data set on K562, with HCT-116, in the data set on HeLa and in the data set on HL-60 was “Non-Toxic” throughout. In addition, in the data set on HepG2, the result was Active.

Take `COc1c(O)c(O)c(C)c(S(C)(=O)=O)c1O`: the Activity result in the data set with K562, with HCT-116, with HeLa and in the data set on HL-60 was “Non-Toxic” in each case.

For `CCC(C)(C)C(=O)O[C@H]1C[C@@H](C)C=C2C=C[C@H](C)[C@H](CC[C@@H]3C[C@@H](O)CC(=O)O3)[C@H]21`, the result with HepG2 was Active.
